Usually IC50 stands for the concentration that inhibits the measured activity by half.

For assay [1], the target named is Voltage-dependent L-type calcium channel subunit alpha-1C (Oryctolagus cuniculus, UniProt P15381). Nature of the assay: Antagonist activity at rabbit CaV1.2alpha1C transfected in HEK293 cells by FLIPR assay. Format: cell-based. The method in brief: (§1)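 HEK293 cells stably expressing the L-type channel (rat CaV1.3 α1D with all alternative splice sites, or rabbit CaV1.2 α1C), each co-expressed with rat β3 and α2δ-1 subunits. Cells plated at 4 × 10⁴ cells/well and cultured in DMEM with 10% FBS for 4 days. Calcium influx read by Fluo-8 no-wash dye fluorescence on FLIPR Tetra. IC50 from triplicate percent-inhibition data fitted to a one-site sigmoidal model.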

The target of assay [2] is Voltage-dependent L-type calcium channel subunit alpha-1D (Rattus norvegicus, UniProt P27732). Nature of the assay: Antagonist activity at rat CaV1.3alpha1D transfected in HEK293 cells by FLIPR assay. The assay is classed as cell-based. The method in brief: as §1
Voltage-dependent L-type calcium channel subunit alpha-1D, sequence (P27732 whole entry): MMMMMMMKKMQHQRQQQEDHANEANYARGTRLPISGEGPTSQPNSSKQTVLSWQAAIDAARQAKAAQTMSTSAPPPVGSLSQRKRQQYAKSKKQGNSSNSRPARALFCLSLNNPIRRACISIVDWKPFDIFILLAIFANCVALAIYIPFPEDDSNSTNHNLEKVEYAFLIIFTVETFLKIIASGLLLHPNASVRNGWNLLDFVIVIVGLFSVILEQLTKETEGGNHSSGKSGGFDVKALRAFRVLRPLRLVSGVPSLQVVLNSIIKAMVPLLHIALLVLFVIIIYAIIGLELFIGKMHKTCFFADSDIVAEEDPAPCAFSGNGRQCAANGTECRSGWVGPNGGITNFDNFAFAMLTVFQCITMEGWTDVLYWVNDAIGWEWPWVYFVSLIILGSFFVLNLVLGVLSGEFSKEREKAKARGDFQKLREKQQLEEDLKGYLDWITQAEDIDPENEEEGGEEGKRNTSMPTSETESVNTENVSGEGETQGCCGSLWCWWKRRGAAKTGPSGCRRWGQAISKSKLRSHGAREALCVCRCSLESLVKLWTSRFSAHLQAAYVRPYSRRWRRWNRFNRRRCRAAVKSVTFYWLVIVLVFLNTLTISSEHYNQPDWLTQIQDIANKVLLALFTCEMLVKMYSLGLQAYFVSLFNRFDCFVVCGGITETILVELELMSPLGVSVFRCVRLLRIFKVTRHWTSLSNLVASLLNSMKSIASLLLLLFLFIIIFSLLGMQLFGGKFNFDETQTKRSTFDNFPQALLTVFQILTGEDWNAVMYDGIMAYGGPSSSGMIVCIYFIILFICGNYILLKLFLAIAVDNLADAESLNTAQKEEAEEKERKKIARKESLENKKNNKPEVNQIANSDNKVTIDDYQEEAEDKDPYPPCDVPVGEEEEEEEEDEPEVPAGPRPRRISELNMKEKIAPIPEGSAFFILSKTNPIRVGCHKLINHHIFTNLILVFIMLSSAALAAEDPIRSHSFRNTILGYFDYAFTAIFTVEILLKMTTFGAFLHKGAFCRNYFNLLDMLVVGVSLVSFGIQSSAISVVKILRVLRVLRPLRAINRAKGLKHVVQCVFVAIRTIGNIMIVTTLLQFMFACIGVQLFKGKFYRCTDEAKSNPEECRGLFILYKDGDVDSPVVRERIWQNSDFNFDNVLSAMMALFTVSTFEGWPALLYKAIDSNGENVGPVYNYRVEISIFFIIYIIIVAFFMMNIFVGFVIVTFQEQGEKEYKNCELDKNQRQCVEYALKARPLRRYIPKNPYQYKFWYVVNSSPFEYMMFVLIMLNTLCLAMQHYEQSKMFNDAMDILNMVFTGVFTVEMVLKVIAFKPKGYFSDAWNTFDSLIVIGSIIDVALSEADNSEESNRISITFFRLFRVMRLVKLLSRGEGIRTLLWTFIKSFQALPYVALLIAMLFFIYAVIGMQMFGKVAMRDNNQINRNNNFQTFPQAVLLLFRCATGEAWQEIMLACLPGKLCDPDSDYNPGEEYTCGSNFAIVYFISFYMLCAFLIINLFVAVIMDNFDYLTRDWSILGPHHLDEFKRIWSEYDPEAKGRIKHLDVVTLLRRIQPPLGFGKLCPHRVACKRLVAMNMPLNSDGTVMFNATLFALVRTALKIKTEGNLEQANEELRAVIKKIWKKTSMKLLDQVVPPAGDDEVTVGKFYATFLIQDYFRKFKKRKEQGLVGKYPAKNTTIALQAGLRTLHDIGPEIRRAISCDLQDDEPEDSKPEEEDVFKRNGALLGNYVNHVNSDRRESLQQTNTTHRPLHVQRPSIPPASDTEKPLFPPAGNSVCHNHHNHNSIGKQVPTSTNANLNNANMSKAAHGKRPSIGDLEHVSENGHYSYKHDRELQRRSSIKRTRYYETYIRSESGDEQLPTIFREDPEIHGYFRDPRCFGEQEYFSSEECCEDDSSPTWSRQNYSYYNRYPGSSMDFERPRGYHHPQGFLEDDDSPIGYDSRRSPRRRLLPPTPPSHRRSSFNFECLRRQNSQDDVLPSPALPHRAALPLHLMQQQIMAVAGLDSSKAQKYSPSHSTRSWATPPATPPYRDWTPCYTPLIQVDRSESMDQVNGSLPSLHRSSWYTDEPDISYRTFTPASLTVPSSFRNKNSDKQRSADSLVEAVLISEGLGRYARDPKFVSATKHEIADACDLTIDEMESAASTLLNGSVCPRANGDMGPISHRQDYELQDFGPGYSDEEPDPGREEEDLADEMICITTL

Voltage-dependent L-type calcium channel subunit alpha-1C, sequence (P15381 whole entry, canonical isoform): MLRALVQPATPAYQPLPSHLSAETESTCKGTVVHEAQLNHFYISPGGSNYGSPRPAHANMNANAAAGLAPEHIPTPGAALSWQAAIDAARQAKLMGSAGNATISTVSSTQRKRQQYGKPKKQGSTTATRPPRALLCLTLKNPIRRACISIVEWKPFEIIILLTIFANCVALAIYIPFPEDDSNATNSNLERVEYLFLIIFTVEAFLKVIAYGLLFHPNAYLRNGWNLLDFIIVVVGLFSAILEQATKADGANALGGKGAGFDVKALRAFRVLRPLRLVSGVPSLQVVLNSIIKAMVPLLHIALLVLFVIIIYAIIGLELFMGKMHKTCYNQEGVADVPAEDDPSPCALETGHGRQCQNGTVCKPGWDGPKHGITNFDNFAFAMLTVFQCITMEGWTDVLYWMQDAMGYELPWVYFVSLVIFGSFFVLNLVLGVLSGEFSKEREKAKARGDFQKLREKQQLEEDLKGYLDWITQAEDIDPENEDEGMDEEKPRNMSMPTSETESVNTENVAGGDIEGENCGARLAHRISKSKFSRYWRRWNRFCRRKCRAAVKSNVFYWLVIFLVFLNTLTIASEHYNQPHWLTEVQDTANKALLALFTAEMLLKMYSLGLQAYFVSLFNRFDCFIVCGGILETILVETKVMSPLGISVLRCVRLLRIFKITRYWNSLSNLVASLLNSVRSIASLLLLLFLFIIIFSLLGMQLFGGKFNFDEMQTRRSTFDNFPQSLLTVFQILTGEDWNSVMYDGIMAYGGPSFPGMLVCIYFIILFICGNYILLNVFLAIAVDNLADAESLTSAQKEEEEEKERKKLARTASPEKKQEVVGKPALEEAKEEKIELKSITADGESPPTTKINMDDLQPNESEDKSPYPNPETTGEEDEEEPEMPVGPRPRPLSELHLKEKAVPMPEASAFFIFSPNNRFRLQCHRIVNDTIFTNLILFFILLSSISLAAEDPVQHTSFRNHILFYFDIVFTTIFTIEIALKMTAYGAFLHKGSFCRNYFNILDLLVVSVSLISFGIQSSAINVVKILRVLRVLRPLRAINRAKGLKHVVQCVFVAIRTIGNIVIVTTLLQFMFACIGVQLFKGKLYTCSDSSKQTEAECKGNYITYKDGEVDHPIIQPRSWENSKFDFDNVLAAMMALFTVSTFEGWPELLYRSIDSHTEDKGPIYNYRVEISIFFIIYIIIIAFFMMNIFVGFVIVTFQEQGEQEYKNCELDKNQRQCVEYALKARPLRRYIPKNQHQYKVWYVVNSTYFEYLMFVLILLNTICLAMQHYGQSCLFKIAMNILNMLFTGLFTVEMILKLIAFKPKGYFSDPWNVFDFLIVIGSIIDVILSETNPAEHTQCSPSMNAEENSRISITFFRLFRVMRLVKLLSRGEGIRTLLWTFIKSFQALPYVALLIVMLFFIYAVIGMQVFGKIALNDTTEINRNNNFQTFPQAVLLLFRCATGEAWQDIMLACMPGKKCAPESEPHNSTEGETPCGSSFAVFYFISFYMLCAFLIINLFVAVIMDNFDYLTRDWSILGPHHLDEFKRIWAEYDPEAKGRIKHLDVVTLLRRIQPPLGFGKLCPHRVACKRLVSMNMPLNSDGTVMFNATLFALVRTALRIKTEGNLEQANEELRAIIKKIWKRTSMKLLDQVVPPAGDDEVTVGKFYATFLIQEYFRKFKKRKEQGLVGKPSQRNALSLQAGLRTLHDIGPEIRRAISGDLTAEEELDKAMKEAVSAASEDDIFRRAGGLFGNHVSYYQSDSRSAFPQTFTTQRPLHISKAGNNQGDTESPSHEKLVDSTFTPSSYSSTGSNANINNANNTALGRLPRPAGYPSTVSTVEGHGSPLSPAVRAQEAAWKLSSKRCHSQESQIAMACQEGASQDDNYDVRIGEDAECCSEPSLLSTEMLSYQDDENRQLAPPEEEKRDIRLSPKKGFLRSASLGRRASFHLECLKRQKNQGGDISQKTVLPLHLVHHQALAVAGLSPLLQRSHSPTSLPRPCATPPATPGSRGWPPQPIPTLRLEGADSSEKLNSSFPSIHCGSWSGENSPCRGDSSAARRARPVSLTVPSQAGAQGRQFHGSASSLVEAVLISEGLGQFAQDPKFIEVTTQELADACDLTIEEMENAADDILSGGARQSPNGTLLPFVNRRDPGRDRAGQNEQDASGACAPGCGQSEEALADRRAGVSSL

With `O=C1CC(=O)N([C@H]2CCC[C@@H]2O)C(=O)N1CCc1cccc(Cl)c1`, the IC50 in assay [1] and in assay [2] was > 100 µM throughout.
On to `CC1(C)CCC[C@H]1N1C(=O)CC(=O)N(CCc2ccc(Cl)cc2)C1=O`, for which the IC50 came to 4.8 µM in assay [1] and 4.7 µM in assay [2].
Take `CC1(C)CCC[C@H]1N1C(=O)CC(=O)N(CCc2cccc(C(F)(F)F)c2)C1=O`: the IC50 in assay [1] turned out to be 3.1 µM; in assay [2], 2.7 µM.
For `O=C1CC(=O)N([C@@H]2C[C@@H]3CC[C@H]2C3)C(=O)N1CCc1cccc(C(F)(F)F)c1`, the IC50 came out at 76.6 µM in assay [1] and 2.1 µM in assay [2].
Turning to `CC1(C)CCC(N2C(=O)CC(=O)N(CCc3ccc(Cl)cc3)C2=O)C1` (centres undefined), the IC50 came to 26 µM in assay [1] and 3.7 µM in assay [2].
Consider `O=C1CC(=O)N(C2Cc3ccccc3C2)C(=O)N1C1CCCC1`, for which the figures for the IC50 in assay [1] and in assay [2] were 16.4 µM and 14.4 µM, respectively.
Consider `C[C@H](c1cccc2ccccc12)N1C(=O)CC(=O)N(CCc2cccc(Cl)c2)C1=O`, for which the IC50 in assay [1] was determined as 10 µM; in assay [2], 10.8 µM.
Turning to `CC1CCC(N2C(=O)CC(=O)N(CCc3ccc(Cl)cc3)C2=O)C1` (centres undefined), the IC50 in assay [1] came out at 20.4 µM; in assay [2], 9.8 µM.
`CC(=O)O[C@H]1CCC[C@@H]1N1C(=O)CC(=O)N(CCc2cccc(Cl)c2)C1=O`: the results for the half-maximal inhibitory concentration (IC50) in assay [1] and in assay [2] were 48.1 µM and > 100 µM, respectively.
As for `C[C@@H]1CCC[C@@H]1N1C(=O)CC(=O)N(CCc2ccc(Cl)cc2)C1=O`, the IC50 was found to be 5.1 µM in assay [1] and 3.1 µM in assay [2].
Regarding `CCC1CCC(N2C(=O)CC(=O)N(CCc3ccc(Cl)cc3)C2=O)C1` (racemic), the results for the IC50 in assay [1] and in assay [2] were 29 µM and 6.7 µM, respectively.
`O=C(O)[C@H]1CC[C@@H](N2C(=O)CC(=O)N(CCc3cccc(Cl)c3)C2=O)C1`: the IC50 in assay [1] and in assay [2] was > 100 µM throughout.
On to `C[C@H]1CCC[C@@H]1N1C(=O)CC(=O)N(CCc2ccc(Cl)cc2)C1=O` (racemic), for which the IC50 in assay [1] came out at 23 µM; in assay [2] it was 7 µM.
Regarding `O=C1CC(=O)N(C2CC3CCC2C3)C(=O)N1CCc1cc(C(F)(F)F)cc(C(F)(F)F)c1` (mixture of isomers), the IC50 came to 3.8 µM in assay [1] and 1.8 µM in assay [2].
The like results for `C[C@H](c1cccc2ccccc12)N1C(=O)CC(=O)N(C2CCCC2)C1=O` were, in that order, 6.15 µM and 4.6 µM.
As for `CC(C)c1ccc(CCN2C(=O)CC(=O)N(C3CCCC3)C2=O)cc1`, the IC50 in assay [1] amounted to 57.6 µM; in assay [2] it was 39 µM.
In the case of `CC(C)(CN1C(=O)CC(=O)N(C2CCCC2)C1=O)c1cccc(C(F)(F)F)c1`, the figures for the IC50 in assay [1] and in assay [2] were 4.2 µM and 2.2 µM, respectively.
For the compound `O=C1CC(=O)N(C[C@H]2CCCO2)C(=O)N1CCc1ccc(Cl)cc1`, the half-maximal inhibitory concentration (IC50) in assay [1] and in assay [2] was > 100 µM each time.
In the case of `O=C1CC(=O)N(C2CCCC2)C(=O)N1Cc1cccc(Cl)c1`, the half-inhibitory concentration (IC50) is 46.7 µM in assay [1] and 43 µM in assay [2].
The like results for `CC(Cc1ccc(Cl)cc1)N1C(=O)CC(=O)N(C2CC3CCC2C3)C1=O` (racemic) were, in that order, 4.1 µM and 3.6 µM.
Turning to `O=C1CC(=O)N(C2CCCC2)C(=O)N1CCC(c1ccccc1)c1ccccc1`, the IC50 in assay [1] came out at 4.7 µM; in assay [2] it was 4.1 µM.
In the case of `C[C@H]1CCCC[C@H]1N1C(=O)CC(=O)N(CCc2ccc(Cl)cc2)C1=O`, the figures for the IC50 in assay [1] and in assay [2] were 8.3 µM and 6.1 µM, respectively.
On to `CCC(CC)N1C(=O)CC(=O)N(CCc2cccc(Cl)c2)C1=O`, for which the figures for the IC50 in assay [1] and in assay [2] were 25.5 µM and 11.7 µM, respectively.
With `O=C1CC(=O)N(C2CCCC2)C(=O)N1Cc1ccc(Cl)cc1`, the IC50 came out at 51.7 µM in assay [1] and 17.9 µM in assay [2].
In the case of `O=C1CC(=O)N(C2CCCC2)C(=O)N1CC1(c2ccc(Cl)cc2)CC1`, the IC50 in assay [1] was > 100 µM; in assay [2] it was 7.3 µM.
On to `CC(C)C(=O)O[C@H]1CCC[C@@H]1N1C(=O)CC(=O)N(CCc2cccc(Cl)c2)C1=O`, for which the figures for the IC50 in assay [1] and in assay [2] were 12.9 µM and 13.7 µM, respectively.
`C[C@H](C1CCCCC1)N1C(=O)CC(=O)N(CCc2cccc(Cl)c2)C1=O`: the IC50 in assay [1] was > 100 µM; in assay [2], 9.7 µM.
As for `C[C@H]1CCC[C@H]1N1C(=O)CC(=O)N(CCc2ccc(Cl)cc2)C1=O`, the IC50 stood at 10 µM in assay [1] and 2.8 µM in assay [2].
The like results for `COC(=O)C(Cc1ccc(Cl)cc1)N1C(=O)CC(=O)N(C2CCCC2)C1=O` (centres undefined) were, in that order, 13.4 µM and 7.5 µM.
On to `O=C1CC(=O)N(C2CCCC2)C(=O)N1c1cccc(C(F)(F)F)c1`, for which the IC50 in assay [1] and in assay [2] was > 100 µM throughout.
With `CC1(C)[C@@H]2CC[C@H](CN3C(=O)CC(=O)N(CCc4cccc(Cl)c4)C3=O)[C@H]1C2`, the IC50 was found to be 47 µM in assay [1] and 40 µM in assay [2].
As for `O=C1CC(=O)N(C2CCCC2)C(=O)N1CCc1cccc(Cl)c1`, the IC50 was > 100 µM in assay [1] and 6.3 µM in assay [2].
Regarding `CCOC(=O)[C@@H]1CCC[C@@H]1N1C(=O)CC(=O)N(CCc2cccc(Cl)c2)C1=O`, the IC50 in assay [1] is 12.6 µM; in assay [2], 12 µM.
With `CC1CCC(N2C(=O)CC(=O)N(CCc3ccc(Cl)cc3)C2=O)CC1` (centres undefined), the IC50 in assay [1] turned out to be 30 µM; in assay [2], 11 µM.
As for `CC1CCC(N2C(=O)CC(=O)N(CCc3cccc(Cl)c3)C2=O)CC1` (centres undefined), the IC50 in assay [1] is 46 µM; in assay [2] it was 35 µM.
As to `O=C1CC(=O)N(C2CC3CCC2C3)C(=O)N1CCc1cc(Cl)cc(Cl)c1` (racemic), the IC50 in assay [1] was found to be 4.6 µM; in assay [2] it was 2.7 µM.
Take `O=C1CC(=O)N([C@H]2C[C@H]3CC[C@@H]2C3)C(=O)N1CCc1cccc(C(F)(F)F)c1`: the IC50 is > 100 µM in assay [1] and 3 µM in assay [2].
As for `O=C1CC(=O)N(C2CCCC2)C(=O)N1CCc1ccc(-c2ccccc2)cc1`, the IC50 turned out to be 5.4 µM in assay [1] and 4.4 µM in assay [2].
For `CC(C)C(=O)OCC1(N2C(=O)CC(=O)N(CCc3cccc(Cl)c3)C2=O)CCCC1` the same measures were 10.6 µM and 11.9 µM.
On to `O=C1CC(=O)N([C@H]2C[C@H]3CC[C@@H]2C3)C(=O)N1CCc1ccc(Cl)cc1`, for which the IC50 in assay [1] was determined as 100 µM; in assay [2], 2.1 µM.
As to `O=C1CC(=O)N([C@H]2CCNC2)C(=O)N1CCc1cccc(Cl)c1`, the IC50 in assay [1] and in assay [2] was > 100 µM each time.
For the compound `CC1CCC(N2C(=O)CC(=O)N(CCc3cccc(Cl)c3)C2=O)C1` (centres undefined), the results for the IC50 in assay [1] and in assay [2] were 38 µM and 3.7 µM, respectively.
Regarding `CC(=O)OCC1(N2C(=O)CC(=O)N(CCc3cccc(Cl)c3)C2=O)CCCC1`, the IC50 was determined as 29.1 µM in assay [1] and 39.3 µM in assay [2].
On to `CC1(C)[C@@H]2CC[C@H](CN3C(=O)CC(=O)N(CCc4ccc(Cl)cc4)C3=O)[C@H]1C2`, for which the IC50 in assay [1] and in assay [2] was > 100 µM in each case.
As for `C[C@@H]1[C@@H](N2C(=O)CC(=O)N(CCc3ccc(Cl)cc3)C2=O)C[C@H]2C[C@@H]1C2(C)C`, the IC50 came to 28 µM in assay [1] and 22 µM in assay [2].
As to `COC(=O)C1(N2C(=O)CC(=O)N(CCc3cccc(Cl)c3)C2=O)CCCC1`, the IC50 was 33.4 µM in assay [1] and 32.7 µM in assay [2].
Regarding `CC1(C)CCC[C@@H]1N1C(=O)CC(=O)N(CCc2ccc(Cl)cc2)C1=O`, the IC50 amounted to 2.3 µM in assay [1] and 1.7 µM in assay [2].
As for `CC1(C)[C@@H]2CC[C@@]1(C)[C@@H](N1C(=O)CC(=O)N(CCc3ccc(Cl)cc3)C1=O)C2`, the concentration for half-maximal inhibition (IC50) in assay [1] and in assay [2] was > 100 µM each time.
Regarding `C[C@@H]1[C@@H](C)CC[C@@H]1N1C(=O)CC(=O)N(CCc2cccc(Cl)c2)C1=O`, the IC50 in assay [1] was found to be 13.2 µM; in assay [2], 3.09 µM.
The like results for `CC(C)(CN1C(=O)CC(=O)N(C2CC3CCC2C3)C1=O)c1cccc(Cl)c1` (mixture of isomers) were, in that order, 2.8 µM and 2.3 µM.
Turning to `O=C1CC(=O)N(C2CC3CCC2C3)C(=O)N1CCc1cccc(C(F)(F)F)c1` (racemic), the IC50 in assay [1] stood at 100 µM; in assay [2] it was 2.4 µM.
For the compound `O=C1CC(=O)N(C2CCc3ccccc32)C(=O)N1C1CCCC1` (centres undefined), the figures for the IC50 in assay [1] and in assay [2] were 24.8 µM and 19.9 µM, respectively.
`CCC1CCC(N2C(=O)CC(=O)N(CCc3cccc(Cl)c3)C2=O)C1` (centres undefined): the IC50 in assay [1] was found to be 15 µM; in assay [2] it was 7.3 µM.
The like results for `CC1(C)[C@@H]2CC[C@@]1(C)[C@@H](N1C(=O)CC(=O)N(CCc3cccc(Cl)c3)C1=O)C2` were, in that order, > 100 µM and > 100 µM.
Regarding `COC(=O)[C@@H](Cc1ccccc1)N1C(=O)CC(=O)N(C2CCCC2)C1=O`, the IC50 in assay [1] came to 44.3 µM; in assay [2], 55 µM.
The like results for `O=C1CC(=O)N(C2CCCc3ccccc32)C(=O)N1C1CCCC1` (centres undefined) were, in that order, 20 µM and 19.7 µM.
Consider `CO[C@H]1CCC[C@@H]1N1C(=O)CC(=O)N(CCc2cccc(Cl)c2)C1=O`, for which the IC50 in assay [1] worked out at 34.6 µM; in assay [2], 30.3 µM.
In the case of `COC(=O)[C@H](Cc1ccccc1)N1C(=O)CC(=O)N(C2CCCC2)C1=O`, the IC50 in assay [1] and in assay [2] was > 100 µM each time.
Consider `O=C1CC(=O)N(C2CCCC2)C(=O)N1CCc1cc(Cl)cc(Cl)c1`, for which the IC50 in assay [1] came out at 3.3 µM; in assay [2], 1.4 µM.
The like results for `C[C@H]1[C@H](N2C(=O)CC(=O)N(CCc3cccc(Cl)c3)C2=O)C[C@@H]2C[C@H]1C2(C)C` were, in that order, > 100 µM and > 100 µM.
For the compound `CC(CN1C(=O)CC(=O)N(C2CCCC2)C1=O)c1cccc(Cl)c1` (centres undefined), the figures for the IC50 in assay [1] and in assay [2] were 20.7 µM and 4.2 µM, respectively.
As for `C[C@@H](C1CCCCC1)N1C(=O)CC(=O)N(CCc2cccc(Cl)c2)C1=O`, the IC50 is > 100 µM in assay [1] and 4.3 µM in assay [2].

The record behind these values is ChEMBL document CHEMBL2380260, “Structure-activity relationship of N,N'-disubstituted pyrimidinetriones as Ca(V)1.3 calcium channel-selective antagonists for Parkinson's disease” (J Med Chem, 2013).
